Measurements from different studies.
Compare with care: the assays were run in different laboratories. Converted amounts (≈) assume the structure as drawn.
Organism: Klebsiella pneumoniae

Compound | read-out | technique | strain | tested at | time | quantity | result
Cc1ccc(C(C)C)cc1OCc1cn(-c2ccc([N+](=O)[O-])cc2)nn1 | microbial growth | broth dilution | ATCC700603 |  |  | IC50 | 122 µg/mL (≈ 346 µM)
CC[C@H]1OC(=O)[C@H](C)[C@@H](O[C@H]2C[C@@](C)(OC)[C@@H](O)[C@H](C)O2)[C@H](C)[C@@H](O[C@@H]2O[C@H](C)C[C@H](N(C)C)[C@H]2O)[C@](C)(OC)C[C@@H](C)C(=O)[C@H](C)[C@@H](O)[C@]1(C)O | microbial growth | broth dilution | ATCC700603 |  |  | MIC | 80 µM
O=C1C=C(O)C(=O)c2ccccc21 | microbial growth | broth dilution | ATCC700603 |  |  | IC50 | 123 µg/mL (≈ 709 µM)
CCOC(=O)C=c1[nH]c(=O)c(=Cc2cn(-c3ccccc3)nc2-c2ccccc2)s1 | microbial growth | well diffusion |  | 100000 µg/mL |  | inhibition zone | 14 mm
Cc1ccc(-n2cc(COC3=CC(=O)c4ccccc4C3=O)nn2)cc1 | microbial growth | broth dilution | ATCC700603 |  |  | IC50 | 220 µg/mL (≈ 638 µM)
Cc1c(NN=C2SC(C(C#N)=Cc3ccccc3)=NC2=O)c(=O)n(-c2ccccc2)n1C | microbial growth | well diffusion |  | 100000 µg/mL |  | inhibition zone | 14 mm
C[C@H]1[C@H](NC(=O)/C(=N\OC(C)(C)C(=O)O)c2csc(N)n2)C(=O)N1S(=O)(=O)O | microbial growth | broth dilution | ATCC700603 |  |  | MIC | 0.63 µM
Cc1c(CN(C)C(=O)/C=C/c2cnc3c(c2)CC(CCN)C(=O)N3)oc2ccccc12.Cl (centres unmarked) | microbial growth | broth dilution | BAA2470 |  |  | MIC | 4 µg/mL
O=C(O)c1cn(C2CC2)c2cc(N3CCNCC3)c(F)cc2c1=O | microbial growth | disc diffusion |  | 100 µg/mL | 24 h | inhibition zone | 17 mm
CC(=O)NC[C@H]1CN(c2ccc(N3CCOCC3)c(F)c2)C(=O)O1 | microbial growth | broth dilution | ATCC700603 |  |  | MIC | 1280 µM
N#CC(=Cc1ccccc1O)C1=NC(=O)C(=Cc2cn(-c3ccccc3)nc2-c2ccccc2)S1 | microbial killing | broth dilution |  |  |  | MBC | 0.5 µg/mL
Cc1ccc(C(C)C)cc1OCc1cn(-c2ccc(C(=O)O)cc2)nn1 | microbial growth | broth dilution | ATCC700603 |  |  | IC50 | 261 µg/mL (≈ 743 µM)
Cc1c(NC(=O)CC2=NC(=O)CS2)c(=O)n(-c2ccccc2)n1C | microbial growth | well diffusion |  | 100000 µg/mL |  | inhibition zone | 25 mm
CCn1cc(C(=O)O)c(=O)c2cc(F)c(N3CCNCC3)cc21 | microbial killing | broth dilution | ATCC43816 |  |  | MBC | 2 µM
Cc1ccc(C(C)C)cc1O | microbial growth | broth dilution | ATCC700603 |  |  | IC50 | 61.9 µg/mL (≈ 412 µM)
CNC(C)C1CCC(N)C(OC2C(N)CC(N)C(OC3OCC(C)(O)C(NC)C3O)C2O)O1 (centres unmarked) | microbial growth | broth dilution | ATCC700603 |  |  | MIC | 0.31 µM
N#CC(=Cc1ccc([N+](=O)[O-])cc1)C1=NC(=O)C(=Cc2cn(-c3ccccc3)nc2-c2ccccc2)S1 | microbial growth | well diffusion |  | 100000 µg/mL |  | inhibition zone | 22 mm
